Results: BindingDB's records for doi:10.1021/acs.jmedchem.8b00139 (University Park Nottingham, 2018)

Target: P2Y purinoceptor 2 (Homo sapiens, UniProt P41231)
Experiment: Displacement of (E)-2-((5-(7-Chloro-2-((3-((2-(6-(3-(5,5-difluoro-7,9-dimethyl-5H-5-lambda4,6-lambda4-dipyrrolo[1,2-c:2,1-f ][1,3,2]diazaborinin-3-yl)-propanamido)hexanamido)ethyl)amino)-3-oxopropyl)amino)-4Hbenzo[5,6]cyclohepta[1,2-d]thiazol-4-yl)-2-oxo-4-thioxo-3,4-dihydropyrimidin-1(2H)-yl)methyl)-N-(1H-tetrazol-5-yl)thiazole-4-carboxamide from human N-terminal NLuc-tagged P2Y2R expressed in human 1321N1 cells incubated for 1 hr by furimazine-based NanoBRET assay
Procedure, shortened: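 Competition binding in 1321N1 cells expressing N-terminal NanoLuc-hP2Y2R. The fluorescent tracer was used at 1 µM (or the bodipy A tracer at 100 nM) against increasing concentrations of unlabeled ligand. After furimazine addition the BRET signal was read and pKi estimated; mean ± SEM of separate experiments.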

P2Y purinoceptor 2, sequence (P41231 whole entry): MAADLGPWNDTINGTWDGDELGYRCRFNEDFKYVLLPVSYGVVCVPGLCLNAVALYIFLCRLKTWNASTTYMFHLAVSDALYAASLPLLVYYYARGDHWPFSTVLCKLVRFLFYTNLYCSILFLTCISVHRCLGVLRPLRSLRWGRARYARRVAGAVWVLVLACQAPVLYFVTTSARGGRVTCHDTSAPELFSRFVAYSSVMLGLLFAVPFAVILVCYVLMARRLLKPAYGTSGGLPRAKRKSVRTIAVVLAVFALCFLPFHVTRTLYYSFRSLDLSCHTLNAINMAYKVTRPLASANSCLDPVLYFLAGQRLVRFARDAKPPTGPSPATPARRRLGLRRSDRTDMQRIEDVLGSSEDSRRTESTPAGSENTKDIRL

Row | SMILES | Ki
1 | CCOCCNc1nc2c(s1)C=Cc1cc(Cl)ccc1[C@H]2c1cn(C)c(=O)[nH]c1=S | 275 nM
2 | CCOCCNc1nc2c(s1)C=Cc1cc(Cl)ccc1[C@@H]2c1cn(C)c(=O)[nH]c1=S | 5250 nM
